Laboratory results from ChEMBL document CHEMBL4513216, “Probing the Open Global Health Chemical Diversity Library for Multistage-Active Starting Points for Next-Generation Antimalarials” (ACS Infect Dis, 2020).

Assay: Toxicity liver stage against HepG2, at 10uM
Type: cell-based
Parameters: test concentration 10 uM, cell line HepG2-A16-CD81EGFP
Settings: human, HepG2-A16-CD81EGFP cells; read-out: INHIBITION
Summary of the method: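 Uninfected HepG2-A16-CD81EGFP cells, 3 × 10^3 per well, 1536-well, plated on prespotted compound at 10 μM final, parasite-free screening media added to match infected plates; puromycin 10 μM positive, DMSO 0.5% negative; run in parallel with 48 h PbLuc assay at 37 °C, 5% CO2; viability by CellTiter-Glo luminescence, normalized to controls.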

SMILES | cytotoxicity at 10 µM
COC(=O)c1cccc(C(=O)N2CCN(c3cc(C)ccc3C)CC2)n1 | 7.8%
Cn1cc(NC(=O)c2cccc3cccnc23)ccc1=O | -4.83%
O=C1CSC(c2ccsc2)c2c(n(C3CCOCC3)[nH]c2=O)N1 (centres undefined) | 9.53%
CCS(=O)(=O)N1CCC(NC(=O)c2cc(C(C)C)ccc2O)CC1 | -5.16%
COc1cc(N(C)Cc2noc(CC(C)C)n2)ncn1 | -0.71%
Cc1n[nH]c(C)c1CNC(=O)c1cn(CCC2CCCCN2)nn1 (centres undefined) | 1.61%
c1csc(-c2nc(CNCCn3cccn3)cs2)c1 | -7.36%
COC[C@@]12CCC[C@@H]1CN(C(=O)CN(C)C)C2 | 4.84%
CCc1c(C(=O)NCC2CCS(=O)(=O)C2)cnn1-c1ccccc1 (centres undefined) | -8.22%
CCCc1nc(CN2CCOC(Cn3cccn3)C2)no1 (centres undefined) | -27.1%
CC(CNC(=O)Nc1cn[nH]c1)N1CCc2ccccc2C1 (centres undefined) | -0.289%
Cc1ccc(Oc2ncccc2C(=O)O)c(C)c1 | 2.4%
COc1cccc(CN(C)c2ncc(C(N)=O)cc2Cl)c1 | 2.53%
CN(C)C(=O)Cn1c(C2CC2)c(CN2CCC(O)CC2)c2cccnc21 | -4.9%
Cc1nc(C2CCCN(C(=O)c3cc(C)sc3C)C2)no1 (centres undefined) | 6.86%
Cc1nc(N2CCN(C(=O)c3ccco3)CC2)c2c(n1)c(C)nn2C | 12.1%
O=C(c1cncc(N2CCC(O)(CO)CC2)n1)N1CCCC1 | -7.71%
CC(C)(C)c1noc(CN2CCCN(Cc3cccs3)CC2)n1 | -8.8%
Cc1cn(CC(=O)NC2CCN(C(C)C)CC2)c2ccccc12 | 0.0531%
COC(=O)C(C)(C)C(C)(C)NC(=O)Nc1nnc(-c2ccccn2)s1 | 9.15%
CCn1cc2[nH]c(OC)c(CNC(=O)C3CCS(=O)(=O)CC3)cc-2c1=O | 4.93%

SMILES | cytotoxicity at 10 µM
CC(C)C(C)NC(=O)Nc1ccccc1CN1CCOCC1 (centres undefined) | 0.795%
Cc1ccccc1-c1cc(CC2(C(=O)O)CCOCC2)on1 | -14.1%
NC(=O)C1CCN(C(=O)NCCOc2ccc3c(c2)CCC3)CC1 | -7.07%
O=C(CN1CCN(C(=O)c2sccc2C2CC2)CC1)NC1CC1 | -3.75%
O=C(O)CC1COCCN1C(=O)C1(c2ccc(Cl)cc2)CCC1 (centres undefined) | -17.8%
O=c1c(NCCNCCO)c(N2CCN(c3ccccc3)CC2)c1=O | -7.76%
Cn1nnnc1SCC1Cc2ccccc2O1 (centres undefined) | 14.9%
CC(=O)Nc1cc(C2CC2)nn1-c1nc(C)c(C)c(=O)[nH]1 | -1.39%
Cc1ccc(S(=O)(=O)NCC(C)C#N)cc1Br (centres undefined) | 0.727%
CCNc1cc2c(nn1)CCN(C(=O)CC1CCCC1)C2 | -3.87%
OC(COc1ccccc1)CN1CCC(c2ccn[nH]2)CC1 (centres undefined) | -3.76%
Cc1noc(C)c1-c1nc(C2CCCN(C(=O)C(C)C)C2)ccc1CO (centres undefined) | 0.983%
CC(NC(=O)N1CCCN(Cc2cccs2)CC1)c1cccnc1 (centres undefined) | -8.83%
COCCN1CCC2(CC1)CC(NC(=O)CN(C)C)c1ccccc1O2 (centres undefined) | 0.169%
CC(=O)N1CCN(c2cc(N(C)C)cnn2)CC1 | 1.37%
O=C(CN1C=Nc2ccccc2S1(=O)=O)NCCc1cccs1 | -8.55%
CC(=O)N(C)Cc1ccccc1NCc1c(C)noc1C | 5.76%
CNC(=O)c1ccc(-c2ccccc2)n1C | -1.6%
CC(NC1(CNC(=O)OC(C)(C)C)CCOCC1)c1ccccc1 (centres undefined) | 3.63%
COCC1CN(S(=O)(=O)N(C)C)Cc2ncn(CC3CC3)c21 (centres undefined) | 8.77%
CCC(Nc1ccc(Oc2ccccc2OC)cc1)C(N)=O (centres undefined) | 1.77%

SMILES | cytotoxicity at 10 µM
CCc1n[nH]c(C2CN(C(=O)c3ccc4c(c3)CCC4)CCO2)n1 (centres undefined) | -13.1%
Cn1nc(CN2CCCCC2)c2c1CN(Cc1ccoc1)C2 | -0.449%
CC(C)(C)OC(=O)N1CCCCC1C(=O)NCc1cc[nH]n1 (centres undefined) | 1.41%
Cc1ccc(S(=O)(=O)Nc2ccc(-n3cccc3C(=O)O)c(C)c2)s1 | 6.15%
CC(C)OCc1ncn2c1CN(Cc1ccc(F)cc1)CCC2 | 1.39%
O=C(NCCn1cccn1)c1nnc2ccccc2n1 | -2.41%
Cc1csc(C2CCCCN2C(=O)c2cn[nH]c2C)n1 (centres undefined) | -1.53%
COc1ccc(OC)c([C@@H]2N[C@H](c3nccs3)Cc3ccsc32)c1 | 12.6%
Cc1nc(CCN(C)C(=O)CCNC(=O)c2ccccc2F)no1 | 6.35%
Cc1ccc(C(=O)N2CCCc3c(c(=O)n(C)n3C)C2)o1 | 5.92%
c1cnnc(N2CCCC(NCc3cccc4c3OCCO4)C2)c1 (centres undefined) | -7.99%
Cn1cnnc1S(=O)(=O)C1CCN(C(=O)c2ccco2)CC1 | -2.28%
Cc1cc(CN(C)C(=O)C2CCCN(C(=O)c3ccc(Cl)cc3)C2)no1 (centres undefined) | -15.6%
CN(Cc1cnn(C)c1)C(=O)NCc1csc(Br)c1 | 0.568%
CCN(CC1CCOCC1)C(=O)Cn1cccc(C(F)(F)F)c1=O | -10.2%
CCOCc1nc(-c2ccc(F)cc2Cl)n(C)n1 | -10.2%
CCOc1ccc(Cl)c(C(=O)N2CCCN(CC(N)=O)CC2)n1 | -1.26%
COCCNC(=O)NC1CCN(c2cnn(C)c2)C1 (centres undefined) | 6%
c1ccc(-c2cnn3cc(CN4CCC5(CCO5)CC4)cnc23)cc1 | 1.64%
CC(C)CS(=O)(=O)CC(=O)NC1CCCCNC1=O (centres undefined) | -3.03%
Cc1ccccc1CN(C)C(=O)CN1CCCCC1Cn1cncn1 (centres undefined) | 8.44%

SMILES | cytotoxicity at 10 µM
CCCc1noc(CN2CCN(CCC(C)C)CC2)n1 | -1.48%
CNS(=O)(=O)c1ccc(CN2CCN3CCNC(=O)C3C2)cc1 (centres undefined) | -6.22%
CN(CCn1nc2ccccn2c1=O)CC(=O)N1CCCC1 | 7.08%
COCCc1noc(-c2ccc(-c3ccc(N)nc3)nc2)n1 | 2.5%
Cc1cc(C(=O)N2C[C@@H](CN(C)CCN(C)C)[C@@H](CO)C2)nc(C)n1 | 7.01%
O=c1cc(Cn2cncn2)nc2n1CCCN(Cc1ccsc1)C2 | -0.123%
CN(C)Cc1nn(C)c2c1CCN(C(=O)c1cnccn1)C2 | -134%
Cc1ccc(-c2cc(CNC(=O)N3CCC(O)CC3)on2)cc1 | -4.62%
Cn1cc(CN2CCc3ncn(C)c3C2COCc2cccnc2)cn1 (centres undefined) | 6.86%
Cn1c2ncccc2c(=O)n1CC(=O)NCCc1c(F)cccc1F | -5.33%
CN1CCC[C@H]1c1nc(-c2cncnc2N)no1 | 2.6%
CN(C)CCOCc1nnc2n1CCN(Cc1cccs1)CC2 | 9.03%
CCn1ccnc1CN1CCN(C(C)C(=O)N2CCCC2)CC1 (centres undefined) | -3.97%
CCc1nn(C)c(Cl)c1CN1CCCC(c2cc(O)nc(C)n2)C1 (centres undefined) | -2.37%
COc1ccc2c(c1)OCC(CNC(=O)c1ccc3[nH]nnc3c1)C2 (centres undefined) | -7.72%
O=C(CCc1ccccn1)N1CCCC1 | -6.96%
CC1CN(Cc2nnsc2Cl)CCN1c1nccs1 (centres undefined) | -39.3%
CCc1nnc2n1CCN(C(=O)c1ccc(C)c(S(N)(=O)=O)c1)C2 | -4.55%
CCOCc1ncn2c1CN(C(=O)Nc1cccc(F)c1)CC2 | 1.03%
COC(C(=O)N1CCN(c2cccc(Cl)c2)C(=O)C1)c1ccccc1 (centres undefined) | -9.09%
O=C([C@H]1C[C@@H]2CCN(c3cccc(F)c3)C[C@H]2O1)N1CCCC1 | 1.99%
